Assay results published in ChEMBL document CHEMBL1148384, “Design and synthesis of peptidomimetic protein farnesyltransferase inhibitors as anti-Trypanosoma brucei agents” (J Med Chem, 2004).

How the values were obtained:
[1] = system: Trypanosoma brucei rhodesiense; assay: Effective dose required to inhibit the growth of Trypanosoma brucei rhodesiense; assay type: functional; conditions: read-out: ED50 (the source's name)
Summary of the method: (§1)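 Bloodstream-form trypomastigotes of strain STIB 900 were grown in HMI-18 with nonessential amino acids, glucose and 15% heat-inactivated FCS at 37 °C, 5% CO2. Compounds were given as serial dilutions, in triplicate, from 1 × 10^4 cells/well. Cultures ran 72 h before Alamar Blue read-out, and ED50 was fitted.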

[2] = biological target: protein farnesyltransferase (Trypanosoma brucei); assay: Inhibition of Trypanosoma brucei protein farnesyltransferase
NIH3T3 [3] = assay: Effective dose against murine 3T3 fibroblasts cells; assay type: functional; conditions: Mus musculus, read-out: ED50 (the source's name)
Summary of the method: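 Murine 3T3 fibroblasts were grown in RPMI 1640 with 10% FBS and held 72 h with compound at 37 °C, 5% CO2.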

[4] = system: Trypanosoma brucei brucei; assay: Effective dose required to inhibit the growth of Trypanosoma brucei; assay type: functional; conditions: read-out: ED50 (the source's name)
Summary of the method: (§2)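 Bloodstream-form strain 427 was grown in HMI-9 with 10% FBS at 37 °C, 5% CO2. Cells were seeded at 1 × 10^4 trypomastigotes/well in triplicate, with serial dilutions from 20 mM DMSO stocks. Growth was read with Alamar Blue at 48 h, pentamidine served as positive control, and ED50 was fitted from the curves.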

[5] = system: protein farnesyltransferase (Trypanosoma brucei); assay: Inhibition of against Trypanosoma brucei protein farnesyltransferase at 50 nM concentration
[6] = system: protein farnesyltransferase (Trypanosoma brucei); assay: Inhibition of Trypanosoma brucei protein farnesyltransferase at 50 nM concentration (65-74%)
NIH3T3 [7] = assay: Dose required against murine 3T3 fibroblasts cells; 1-10 uM; assay type: functional; conditions: Mus musculus, read-out: ED50 (the source's name)
[8] = system: Trypanosoma brucei brucei; assay: Dose required to inhibit growth of Trypanosoma brucei; 1-10 uM; assay type: functional; conditions: read-out: ED50 (the source's name); summary of the method: as §2
[9] = system: Trypanosoma brucei brucei; assay: Dose required to inhibit growth of Trypanosoma brucei; 1-5 uM; assay type: functional; conditions: read-out: ED50; summary of the method: as §2
[10] = system: Trypanosoma brucei rhodesiense; assay: Dose required to inhibit growth of Trypanosoma brucei rhodesiense; 0.38-0.92 uM; assay type: functional; conditions: read-out: ED50; summary of the method: as §1
[11] = system: protein farnesyltransferase (Trypanosoma brucei); assay: Inhibition of Trypanosoma brucei protein farnesyltransferase at 50 nM (0-17%)
[12] = system: Protein farnesyltransferase (Trypanosoma brucei); assay: Inhibition of Trypanosoma brucei protein farnesyltransferase at 50 nM (82-87%)
[13] = system: Trypanosoma brucei rhodesiense; assay: Dose required to inhibit growth of Trypanosoma brucei rhodesiense; 14->60 uM; assay type: functional; conditions: read-out: ED50 (the source's name); summary of the method: as §1
[14] = system: protein farnesyltransferase (Trypanosoma brucei); assay: Inhibition of Trypanosoma brucei protein farnesyltransferase at 50 nM (29-41%)
NIH3T3 [15] = assay: Dose required to block Ras farnesylation in mouse 3T3 fibroblasts; assay type: functional; conditions: read-out: ED50 (the source's name)
[16] = biological target: Protein farnesyltransferase (Homo sapiens, UniProt P49354+P49356); assay: Inhibition of mammalian protein farnesyltransferase; assay type: protein-complex assay
[17] = biological target: protein farnesyltransferase (Trypanosoma brucei); assay: Inhibition of Trypanosoma brucei protein farnesyltransferase at 50 nM

EC50 [1] [µM] | EC50 [4] [µM] | inhibition [5] [%] | SMILES | EC50 (NIH3T3 [3]) [µM] | other results
> 60 | > 25 | 83.2 | CSCC[C@H](NC(=O)c1ccc(NC(=O)Cc2cncn2C)cc1-c1ccccc1C)C(=O)O | > 25 | IC50 [2]: 0.0066 µM
> 60 | > 10 |  | CSCC[C@H](NC(=O)c1ccc(NCc2cncn2Cc2cccc(Cl)c2)cc1-c1ccccc1)C(=O)O | > 10 | inhibition [6]: ≤ 74%
0.02 | 0.02 | 15.2 | CCCCC(CC)OC(=O)[C@H](CCSC)NC(=O)c1ccc(CNCc2c[nH]cn2)cc1-c1ccccc1C (stereo partly specified) |  | EC50 (NIH3T3 [7]): > 10 µM
 | 0.02 | 41.7 | CSCC[C@H](NC(=O)c1ccc(CNCc2c[nH]cn2)cc1-c1ccccc1C)C(=O)OCc1ccccc1 |  | EC50 (NIH3T3 [7]): > 10 µM
 | > 10 |  | CSCC[C@H](NC(=O)c1ccc(NCc2cncn2Cc2ccc(Cl)cc2)cc1-c1ccccc1)C(=O)O | > 10 | inhibition [12]: ≤ 87%; EC50 [13]: > 60 µM
 | > 10 |  | CSCC[C@H](NC(=O)c1ccc(NCc2cncn2Cc2ccc(C)cc2)cc1-c1ccccc1)C(=O)O | > 10 | inhibition [12]: ≤ 87%; EC50 [13]: > 60 µM
> 60 | > 10 |  | CSCC[C@H](NC(=O)c1ccc(NCc2cncn2Cc2ccccc2Cl)cc1-c1ccccc1)C(=O)O | > 10 | inhibition [14]: ≤ 41%
0.018 | 0.03 | 4.5 | CSCC[C@H](NC(=O)c1ccc(CNCc2c[nH]cn2)cc1-c1ccccc1C)C(=O)OC1CCCCC1 |  | EC50 (NIH3T3 [7]): > 10 µM
 | > 10 |  | CSCC[C@H](NC(=O)c1ccc(NCc2cncn2Cc2ccc([N+](=O)[O-])cc2)cc1-c1ccccc1)C(=O)O | > 10 | inhibition [12]: 87%; EC50 [13]: > 60 µM
> 60 | > 10 |  | CSCC[C@H](NC(=O)c1ccc(NCc2cncn2Cc2ccccc2C)cc1-c1ccccc1)C(=O)O | > 10 | inhibition [14]: ≤ 41%
0.2 | 1 | 96.1 | CSCC[C@H](NC(=O)c1ccc(CNCc2c[nH]cn2)cc1-c1ccccc1C)C(=O)O | > 25 | IC50 [2]: 0.0018 µM; EC50 (NIH3T3 [15]): 0.02 µM; IC50 [16]: 0.00086 µM
0.9 |  |  | CSCC[C@H](NC(=O)c1ccc(CN(Cc2c[nH]cn2)Cc2c[nH]cn2)cc1-c1ccccc1C)C(=O)O | > 10 | EC50 [8]: > 10 µM
> 60 | > 10 |  | CSCC[C@H](NC(=O)c1ccc(NCc2cncn2Cc2cccc(C)c2)cc1-c1ccccc1)C(=O)O | > 10 | inhibition [6]: ≤ 74%
0.009 | 0.01 | 4.9 | C=COC(=O)[C@H](CCSC)NC(=O)c1ccc(CNCc2c[nH]cn2)cc1-c1ccccc1C |  | EC50 (NIH3T3 [7]): > 10 µM
> 60 | > 10 |  | CSCC[C@H](NC(=O)c1ccc(NCc2cncn2Cc2ccc(C#N)cc2)cc1-c1ccccc1)C(=O)O | > 10 | inhibition [12]: ≤ 87%
> 60 | > 10 |  | CSCC[C@H](NC(=O)c1ccc(NCc2cncn2Cc2cccc(C#N)c2)cc1-c1ccccc1)C(=O)O | > 10 | inhibition [6]: ≤ 74%

Further lines, the molecule ahead of its results:

SMILES | EC50 [1] [µM] | EC50 [4] [µM] | inhibition [5] [%] | EC50 (NIH3T3 [3]) [µM] | other results
N#Cc1ccc(Cn2cncc2CNc2ccc(C(=O)NCC3CCCCC3)c(-c3ccccc3)c2)cc1 | 3.2 |  | 18.6 | > 10 | EC50 [8]: > 10 µM
COC(=O)[C@H](CCSC)NC(=O)c1ccc(NCc2cncn2Cc2cccc(Cl)c2)cc1-c1ccccc1 |  |  |  | > 10 | EC50 [9]: ≤ 5 µM; EC50 [10]: ≤ 0.92 µM; inhibition [11]: ≤ 17%
COC(=O)[C@H](CCSC)NC(=O)c1ccc(NCc2cncn2Cc2ccccc2C#N)cc1-c1ccccc1 |  |  | 0 | > 10 | EC50 [8]: ≤ 10 µM
COC(=O)[C@H](CCSC)NC(=O)c1ccc(NCc2cncn2Cc2cccc([N+](=O)[O-])c2)cc1-c1ccccc1 |  |  |  | > 10 | EC50 [9]: ≤ 5 µM; EC50 [10]: ≤ 0.92 µM; inhibition [11]: ≤ 17%
COC(=O)[C@H](CCSC)NC(=O)c1ccc(NCc2cncn2Cc2cccc(C#N)c2)cc1-c1ccccc1 |  |  |  | > 10 | EC50 [9]: ≤ 5 µM; EC50 [10]: ≤ 0.92 µM; inhibition [11]: ≤ 17%
COC(=O)[C@H](CCSC)NC(=O)c1ccc(NCc2cncn2Cc2cccc(C)c2)cc1-c1ccccc1 |  |  |  | > 10 | EC50 [9]: ≤ 5 µM; EC50 [10]: ≤ 0.92 µM; inhibition [11]: ≤ 17%
COC(=O)[C@H](CCSC)NC(=O)c1ccc(NCc2cncn2Cc2ccccc2C)cc1-c1ccccc1 |  |  | 0 | > 10 | EC50 [8]: ≤ 10 µM
CSCC[C@H](NC(=O)c1ccc(NCc2cncn2Cc2ccc(-c3ccccc3)cc2)cc1-c1ccccc1)C(=O)O |  | > 10 | 85.6 |  | IC50 [17]: 0.008 µM; EC50 [13]: > 60 µM
CSCC[C@H](NC(=O)c1ccc(NCc2cncn2Cc2ccccc2C#N)cc1-c1ccccc1)C(=O)O | > 60 | > 10 |  | > 10 | inhibition [14]: ≤ 41%
COC(=O)[C@H](CCSC)NC(=O)c1ccc(NCc2cncn2Cc2ccccc2Cl)cc1-c1ccccc1 |  |  | 0 | > 10 | EC50 [8]: ≤ 10 µM
COC(=O)[C@H](CCSC)NC(=O)c1ccc(NC[C@@H](N)CS)cc1-c1ccccc1 |  | 0.7 |  | > 25 | IC50 [2]: 0.04 µM
